Test results reported in ChEMBL document CHEMBL3576845, “Discovery of Novel Multiacting Topoisomerase I/II and Histone Deacetylase Inhibitors” (ACS Med Chem Lett, 2015).
Calls of active or inactive are those of the source. The calls are words filed in the database; no cut-off is given here.

Legend:
MDA-MB-231 = assay: Cytotoxicity against human MDA-MB-231 cells assessed as growth inhibition after 72 hrs by MTT assay; assay type: functional, cell-based; conditions: MDA-MB-231, 72 h
[1] = molecular target: T1, DNA topoisomerase 1 (Homo sapiens) (UniProt P11387); assay: Inhibition of topoisomerase1 (unknown origin)-mediated pBR322 DNA relaxation at 50 uM after 15 mins by agarose gel electrophoresis
T1 sequence (whole entry): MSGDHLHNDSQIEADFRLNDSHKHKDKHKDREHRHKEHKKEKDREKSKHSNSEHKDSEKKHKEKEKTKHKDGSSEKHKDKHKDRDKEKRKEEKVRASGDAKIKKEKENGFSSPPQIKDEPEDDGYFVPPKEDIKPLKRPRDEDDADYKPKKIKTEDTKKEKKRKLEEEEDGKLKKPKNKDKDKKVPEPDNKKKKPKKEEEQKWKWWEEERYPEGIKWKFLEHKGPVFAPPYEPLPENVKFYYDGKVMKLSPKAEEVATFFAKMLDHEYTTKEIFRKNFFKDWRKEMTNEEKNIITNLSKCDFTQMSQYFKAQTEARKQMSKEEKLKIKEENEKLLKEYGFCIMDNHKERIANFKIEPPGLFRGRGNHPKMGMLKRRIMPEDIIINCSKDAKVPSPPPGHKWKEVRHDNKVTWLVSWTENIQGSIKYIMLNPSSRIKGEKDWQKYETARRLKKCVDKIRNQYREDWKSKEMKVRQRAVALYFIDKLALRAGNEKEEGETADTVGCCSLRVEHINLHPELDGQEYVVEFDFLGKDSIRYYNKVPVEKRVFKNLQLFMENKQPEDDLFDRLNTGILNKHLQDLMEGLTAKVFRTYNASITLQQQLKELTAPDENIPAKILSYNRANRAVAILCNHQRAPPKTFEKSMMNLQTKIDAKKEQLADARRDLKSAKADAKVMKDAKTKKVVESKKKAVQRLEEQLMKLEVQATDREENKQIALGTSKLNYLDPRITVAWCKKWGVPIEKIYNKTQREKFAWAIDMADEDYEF
Procedure, shortened: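 Relaxation of supercoiled pBR322 plasmid by purified Top1 with compound at 50 μM; camptothecin 50 μM as reference; DNA-only and DNA + enzyme lanes as controls; gel read-out; repeated 3 times.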

[2] = Cytotoxicity against HLF assessed as growth inhibition after 72 hrs by MTT assay; assay type: functional; conditions: Homo sapiens
HCT-116 [3] = assay: Cytotoxicity against human HCT116 cells assessed as growth inhibition after 72 hrs by MTT assay; assay type: functional, cell-based; conditions: HCT-116, 72 h
Histone deacetylase 1 = Histone deacetylase 1 (Homo sapiens, UniProt Q13547); assay: Inhibition of recombinant full length human HDAC1 (1 to 482) expressed in baculovirus infected insect Sf9 cells using fluorogenic HDAC substrate 3 after 30 mins by fluorescence assay
[4] = molecular target: DNA topoisomerase 2-alpha (Homo sapiens) (UniProt P11388); assay: Inhibition of topoisomerase-2alpha (unknown origin)-mediated pBR322 DNA relaxation at 50 uM after 30 mins by agarose gel electrophoresis
Procedure, shortened: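 Purified Top2α relaxation of supercoiled pBR322 plasmid with compound at 50 μM; etoposide 50 μM as reference; DNA-only and DNA + enzyme lanes as controls; gel read-out; repeated 3 times.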

HCT-116 [5] = assay: Induction of apoptosis in human HCT116 cells assessed as necrotic cells at 5 uM after 24 hrs by annexin V-FITC/propidium iodide staining-based flow cytometric analysis (reference value: 8%); assay type: functional
HCT-116 [6] = assay: Induction of apoptosis in human HCT116 cells assessed as necrotic cells at 5 uM after 48 hrs by annexin V-FITC/propidium iodide staining-based flow cytometric analysis (reference value: 5.25%); assay type: functional
HCT-116 [7] = assay: Induction of apoptosis in human HCT116 cells assessed as late apoptotic cells at 5 uM after 24 hrs by annexin V-FITC/propidium iodide staining-based flow cytometric analysis (reference value: 1.05%); assay type: functional
HCT-116 [8] = assay: Induction of apoptosis in human HCT116 cells assessed as early apoptotic cells at 5 uM after 24 hrs by annexin V-FITC/propidium iodide staining-based flow cytometric analysis (reference value: 2.27%); assay type: functional
HCT-116 [9] = assay: Induction of apoptosis in human HCT116 cells assessed as early apoptotic cells at 5 uM after 48 hrs by annexin V-FITC/propidium iodide staining-based flow cytometric analysis (reference value: 2.76%); assay type: functional
HCT-116 [10] = assay: Induction of apoptosis in human HCT116 cells assessed as late apoptotic cells at 5 uM after 48 hrs by annexin V-FITC/propidium iodide staining-based flow cytometric analysis (reference value: 3.03%); assay type: functional
HCT-116 [11] = assay: Induction of apoptosis in human HCT116 cells at 5 uM after 24 hrs by annexin V-FITC/propidium iodide staining-based flow cytometric analysis relative to control; assay type: functional
HCT-116 [12] = assay: Induction of apoptosis in human HCT116 cells at 5 uM after 48 hrs by annexin V-FITC/propidium iodide staining-based flow cytometric analysis relative to control; assay type: functional
Histone deacetylase 2 = Histone deacetylase 2 (Homo sapiens, UniProt Q92769); assay: Inhibition of recombinant C-terminal His-tagged full length human HDAC2 expressed in baculovirus infected insect Sf9 cells using fluorogenic HDAC substrate 3 after 30 mins by fluorescence assay; assay type: cell-based
[13] = molecular target: T2, Protein deacetylase HDAC6 (Homo sapiens, UniProt Q9UBN7); assay: Inhibition of recombinant N-terminal GST-tagged full length human HDAC6 expressed in baculovirus infected insect Sf9 cells using fluorogenic HDAC substrate 3 after 30 mins by fluorescence assay
T2 sequence (Q9UBN7 whole entry): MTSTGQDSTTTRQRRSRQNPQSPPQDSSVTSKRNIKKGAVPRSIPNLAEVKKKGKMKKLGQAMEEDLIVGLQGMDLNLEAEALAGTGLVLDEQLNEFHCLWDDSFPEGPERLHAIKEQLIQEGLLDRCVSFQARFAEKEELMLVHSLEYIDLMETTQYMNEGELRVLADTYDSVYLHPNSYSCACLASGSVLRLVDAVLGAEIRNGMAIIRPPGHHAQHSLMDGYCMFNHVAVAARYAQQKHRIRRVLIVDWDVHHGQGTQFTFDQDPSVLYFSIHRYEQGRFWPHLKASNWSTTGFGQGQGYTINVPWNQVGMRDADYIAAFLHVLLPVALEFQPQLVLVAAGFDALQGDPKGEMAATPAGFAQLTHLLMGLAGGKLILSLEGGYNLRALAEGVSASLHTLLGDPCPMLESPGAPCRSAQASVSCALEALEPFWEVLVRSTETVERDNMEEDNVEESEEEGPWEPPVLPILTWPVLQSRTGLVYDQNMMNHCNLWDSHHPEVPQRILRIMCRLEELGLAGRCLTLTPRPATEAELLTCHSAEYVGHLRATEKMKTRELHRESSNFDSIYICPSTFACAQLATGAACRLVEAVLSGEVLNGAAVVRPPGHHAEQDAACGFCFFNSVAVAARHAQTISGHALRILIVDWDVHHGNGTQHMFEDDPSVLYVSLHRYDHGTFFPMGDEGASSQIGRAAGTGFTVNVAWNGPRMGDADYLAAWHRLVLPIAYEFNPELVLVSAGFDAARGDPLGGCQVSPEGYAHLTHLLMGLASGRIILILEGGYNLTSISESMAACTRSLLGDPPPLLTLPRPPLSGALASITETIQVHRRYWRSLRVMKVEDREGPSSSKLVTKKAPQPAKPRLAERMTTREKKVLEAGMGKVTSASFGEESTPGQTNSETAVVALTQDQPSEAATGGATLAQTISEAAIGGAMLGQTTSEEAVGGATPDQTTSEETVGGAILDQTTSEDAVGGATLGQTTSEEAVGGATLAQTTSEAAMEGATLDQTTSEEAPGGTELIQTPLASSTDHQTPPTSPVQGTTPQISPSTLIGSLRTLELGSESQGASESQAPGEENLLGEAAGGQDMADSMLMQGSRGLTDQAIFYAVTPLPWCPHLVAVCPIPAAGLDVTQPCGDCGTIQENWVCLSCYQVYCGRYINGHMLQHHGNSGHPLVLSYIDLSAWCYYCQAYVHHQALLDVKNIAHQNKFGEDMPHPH

Histone deacetylase 8 = molecular target: T3, Histone deacetylase 8 (Homo sapiens, UniProt Q9BY41); assay: Inhibition of recombinant C-terminal His-tagged full length human HDAC8 expressed in baculovirus infected insect Sf9 cells using fluorogenic HDAC class 2a substrate after 30 mins by fluorescence assay
T3 sequence (Q9BY41 whole entry): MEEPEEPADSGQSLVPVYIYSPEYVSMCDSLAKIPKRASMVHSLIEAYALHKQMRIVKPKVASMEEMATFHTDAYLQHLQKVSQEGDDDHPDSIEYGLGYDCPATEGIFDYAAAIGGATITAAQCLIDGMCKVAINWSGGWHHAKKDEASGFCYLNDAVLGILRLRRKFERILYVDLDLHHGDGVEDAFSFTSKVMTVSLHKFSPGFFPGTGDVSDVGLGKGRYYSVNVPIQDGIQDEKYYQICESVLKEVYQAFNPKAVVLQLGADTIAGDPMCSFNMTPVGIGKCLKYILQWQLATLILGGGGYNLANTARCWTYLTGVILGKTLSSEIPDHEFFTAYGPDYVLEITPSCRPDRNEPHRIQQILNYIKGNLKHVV

[14] = molecular target: Histone deacetylase (Homo sapiens) (UniProt Q13547+O15379+Q9UBN7+Q92769+Q9UQL6+Q8WUI4+Q9BY41+Q96DB2+P56524+Q9UKV0+Q969S8); assay: Inhibition of HDAC in human HCT116 cells assessed as induction of histone H3 hyperacetylation at 2.5 to 5 uM after 24 to 48 hrs by Western blot analysis; assay type: cell-based; conditions: HCT-116
Procedure, shortened: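 HCT116 cells treated 24 h with compound at 2.5 or 5 μM alongside an untreated control; lysates probed by Western blot for acetylated histone H3.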

[15] = molecular target: Histone deacetylase 3/Nuclear receptor corepressor 2 (HDAC3/NCoR2) (Homo sapiens, UniProt O15379); assay: Inhibition of recombinant C-terminal His-tagged full length human HDAC3/NcoR2 complex expressed in baculovirus infected insect Sf9 cells using fluorogenic HDAC substrate 3 after 30 mins by fluorescence assay
Histone deacetylase 3/Nuclear receptor corepressor 2 (HDAC3/NCoR2), sequence (O15379 whole entry): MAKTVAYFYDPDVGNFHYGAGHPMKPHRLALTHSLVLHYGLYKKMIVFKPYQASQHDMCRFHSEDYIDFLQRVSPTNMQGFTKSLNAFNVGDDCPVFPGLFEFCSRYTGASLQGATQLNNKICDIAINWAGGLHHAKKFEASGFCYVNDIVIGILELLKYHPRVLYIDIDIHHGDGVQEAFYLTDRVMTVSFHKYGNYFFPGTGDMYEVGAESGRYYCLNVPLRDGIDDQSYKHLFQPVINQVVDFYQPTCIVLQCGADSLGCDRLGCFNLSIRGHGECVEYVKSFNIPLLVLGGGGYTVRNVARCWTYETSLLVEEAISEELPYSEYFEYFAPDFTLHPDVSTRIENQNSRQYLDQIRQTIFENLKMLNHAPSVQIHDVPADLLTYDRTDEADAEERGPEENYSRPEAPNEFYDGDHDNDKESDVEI
Histone deacetylase 3/Nuclear receptor corepressor 2 (HDAC3/NCoR2), sequence (Q9Y618 whole entry, further chain): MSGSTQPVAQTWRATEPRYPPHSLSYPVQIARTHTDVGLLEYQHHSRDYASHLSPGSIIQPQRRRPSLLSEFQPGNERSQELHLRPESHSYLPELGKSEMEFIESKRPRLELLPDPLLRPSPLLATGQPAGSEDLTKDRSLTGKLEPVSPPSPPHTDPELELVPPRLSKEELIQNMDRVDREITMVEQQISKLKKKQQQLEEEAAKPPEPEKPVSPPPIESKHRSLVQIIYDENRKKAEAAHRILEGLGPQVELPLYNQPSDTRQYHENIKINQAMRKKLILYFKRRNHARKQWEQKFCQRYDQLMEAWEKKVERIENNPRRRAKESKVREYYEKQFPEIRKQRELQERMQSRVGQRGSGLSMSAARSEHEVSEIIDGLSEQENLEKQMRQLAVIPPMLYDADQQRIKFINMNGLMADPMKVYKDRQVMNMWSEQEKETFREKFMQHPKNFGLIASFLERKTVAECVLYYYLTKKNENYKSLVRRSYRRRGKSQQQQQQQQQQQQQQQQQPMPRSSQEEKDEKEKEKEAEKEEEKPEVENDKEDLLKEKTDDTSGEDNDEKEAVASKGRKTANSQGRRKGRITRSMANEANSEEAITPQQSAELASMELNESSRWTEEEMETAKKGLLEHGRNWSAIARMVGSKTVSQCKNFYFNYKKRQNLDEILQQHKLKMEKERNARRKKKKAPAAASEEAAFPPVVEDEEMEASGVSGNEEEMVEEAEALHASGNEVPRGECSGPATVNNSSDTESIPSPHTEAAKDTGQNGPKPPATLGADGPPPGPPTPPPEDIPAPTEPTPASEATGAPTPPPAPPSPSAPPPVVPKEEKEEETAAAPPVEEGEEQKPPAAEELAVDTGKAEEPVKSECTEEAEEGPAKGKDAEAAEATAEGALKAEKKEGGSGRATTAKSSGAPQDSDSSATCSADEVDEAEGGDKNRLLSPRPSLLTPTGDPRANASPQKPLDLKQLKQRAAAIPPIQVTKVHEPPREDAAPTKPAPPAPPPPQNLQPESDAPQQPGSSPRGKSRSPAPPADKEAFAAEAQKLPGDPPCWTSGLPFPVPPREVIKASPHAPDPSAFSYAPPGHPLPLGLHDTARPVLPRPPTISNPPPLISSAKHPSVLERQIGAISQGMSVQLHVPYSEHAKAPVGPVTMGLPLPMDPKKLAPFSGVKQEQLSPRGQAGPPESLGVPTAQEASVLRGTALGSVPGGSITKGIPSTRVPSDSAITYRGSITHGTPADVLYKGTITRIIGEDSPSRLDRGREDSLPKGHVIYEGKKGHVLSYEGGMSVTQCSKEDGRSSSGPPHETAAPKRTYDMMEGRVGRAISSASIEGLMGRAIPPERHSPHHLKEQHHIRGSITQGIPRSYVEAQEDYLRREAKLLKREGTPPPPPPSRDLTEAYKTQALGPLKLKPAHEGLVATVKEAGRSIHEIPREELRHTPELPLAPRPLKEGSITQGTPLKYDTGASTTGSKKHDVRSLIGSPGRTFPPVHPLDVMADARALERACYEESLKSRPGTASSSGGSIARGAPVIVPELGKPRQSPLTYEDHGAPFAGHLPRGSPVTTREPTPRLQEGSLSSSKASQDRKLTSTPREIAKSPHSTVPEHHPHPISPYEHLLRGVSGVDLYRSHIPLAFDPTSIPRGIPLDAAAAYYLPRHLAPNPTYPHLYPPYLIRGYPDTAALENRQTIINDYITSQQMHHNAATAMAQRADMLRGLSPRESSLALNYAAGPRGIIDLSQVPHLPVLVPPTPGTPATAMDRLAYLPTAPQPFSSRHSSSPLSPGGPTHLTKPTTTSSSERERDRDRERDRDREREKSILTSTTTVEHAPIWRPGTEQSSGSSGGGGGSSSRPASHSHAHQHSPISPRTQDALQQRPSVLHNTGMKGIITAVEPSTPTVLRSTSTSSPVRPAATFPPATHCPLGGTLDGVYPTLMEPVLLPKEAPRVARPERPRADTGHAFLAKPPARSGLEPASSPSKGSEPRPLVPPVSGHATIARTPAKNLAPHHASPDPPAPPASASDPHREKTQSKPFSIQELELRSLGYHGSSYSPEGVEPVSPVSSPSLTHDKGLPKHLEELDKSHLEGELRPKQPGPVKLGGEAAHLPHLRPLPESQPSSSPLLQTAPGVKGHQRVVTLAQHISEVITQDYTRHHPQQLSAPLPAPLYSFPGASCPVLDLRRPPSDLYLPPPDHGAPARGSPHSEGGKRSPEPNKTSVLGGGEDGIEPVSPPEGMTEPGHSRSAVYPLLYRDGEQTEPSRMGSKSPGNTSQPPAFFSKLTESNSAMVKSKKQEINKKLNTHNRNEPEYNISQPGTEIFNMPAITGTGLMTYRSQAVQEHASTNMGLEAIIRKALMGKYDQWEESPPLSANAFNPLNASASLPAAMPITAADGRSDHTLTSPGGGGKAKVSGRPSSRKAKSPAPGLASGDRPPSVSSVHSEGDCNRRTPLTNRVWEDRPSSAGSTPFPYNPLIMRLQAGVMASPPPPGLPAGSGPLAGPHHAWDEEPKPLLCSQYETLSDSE

DNA topoisomerase 2-alpha (Homo sapiens), sequence (P11388 whole entry): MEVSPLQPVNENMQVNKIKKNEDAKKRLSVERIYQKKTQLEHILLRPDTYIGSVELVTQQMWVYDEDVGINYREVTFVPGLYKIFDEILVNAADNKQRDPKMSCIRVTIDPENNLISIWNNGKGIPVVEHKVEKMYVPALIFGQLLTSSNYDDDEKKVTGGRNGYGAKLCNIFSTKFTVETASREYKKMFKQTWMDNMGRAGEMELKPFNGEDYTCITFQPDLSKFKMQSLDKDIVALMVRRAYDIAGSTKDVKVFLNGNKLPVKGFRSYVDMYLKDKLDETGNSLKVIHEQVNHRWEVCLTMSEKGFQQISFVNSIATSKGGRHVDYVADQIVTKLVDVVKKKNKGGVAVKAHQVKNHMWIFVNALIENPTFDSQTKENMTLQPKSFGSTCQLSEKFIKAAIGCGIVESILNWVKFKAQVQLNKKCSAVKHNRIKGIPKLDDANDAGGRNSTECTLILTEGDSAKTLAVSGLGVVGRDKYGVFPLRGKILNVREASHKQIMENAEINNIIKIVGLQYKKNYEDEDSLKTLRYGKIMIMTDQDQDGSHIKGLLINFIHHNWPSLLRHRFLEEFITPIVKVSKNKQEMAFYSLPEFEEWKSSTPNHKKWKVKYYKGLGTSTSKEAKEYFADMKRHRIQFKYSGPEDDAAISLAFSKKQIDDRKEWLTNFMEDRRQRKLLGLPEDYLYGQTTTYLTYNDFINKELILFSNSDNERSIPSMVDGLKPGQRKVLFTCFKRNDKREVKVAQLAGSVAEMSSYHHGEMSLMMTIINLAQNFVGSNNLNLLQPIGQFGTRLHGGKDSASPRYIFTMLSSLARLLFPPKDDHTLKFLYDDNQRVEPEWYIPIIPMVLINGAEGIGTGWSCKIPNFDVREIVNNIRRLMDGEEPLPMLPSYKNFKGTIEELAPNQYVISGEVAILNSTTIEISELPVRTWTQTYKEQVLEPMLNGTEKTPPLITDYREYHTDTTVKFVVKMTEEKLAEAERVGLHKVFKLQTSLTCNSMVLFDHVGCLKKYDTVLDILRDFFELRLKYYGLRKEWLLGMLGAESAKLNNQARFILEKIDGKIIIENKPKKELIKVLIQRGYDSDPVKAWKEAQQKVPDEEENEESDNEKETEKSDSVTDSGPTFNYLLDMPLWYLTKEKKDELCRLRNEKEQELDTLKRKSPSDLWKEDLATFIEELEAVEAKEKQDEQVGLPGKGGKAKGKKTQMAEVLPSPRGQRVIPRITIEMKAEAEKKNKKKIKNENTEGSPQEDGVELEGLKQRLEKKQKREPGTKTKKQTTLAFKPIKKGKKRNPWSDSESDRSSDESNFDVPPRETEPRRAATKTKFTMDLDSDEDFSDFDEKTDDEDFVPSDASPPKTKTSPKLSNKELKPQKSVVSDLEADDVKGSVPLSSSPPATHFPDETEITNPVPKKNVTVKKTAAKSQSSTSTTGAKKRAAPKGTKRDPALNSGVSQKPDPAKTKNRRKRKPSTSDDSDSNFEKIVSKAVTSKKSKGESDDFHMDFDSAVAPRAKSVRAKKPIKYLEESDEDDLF
Histone deacetylase 1, sequence (Q13547 whole entry): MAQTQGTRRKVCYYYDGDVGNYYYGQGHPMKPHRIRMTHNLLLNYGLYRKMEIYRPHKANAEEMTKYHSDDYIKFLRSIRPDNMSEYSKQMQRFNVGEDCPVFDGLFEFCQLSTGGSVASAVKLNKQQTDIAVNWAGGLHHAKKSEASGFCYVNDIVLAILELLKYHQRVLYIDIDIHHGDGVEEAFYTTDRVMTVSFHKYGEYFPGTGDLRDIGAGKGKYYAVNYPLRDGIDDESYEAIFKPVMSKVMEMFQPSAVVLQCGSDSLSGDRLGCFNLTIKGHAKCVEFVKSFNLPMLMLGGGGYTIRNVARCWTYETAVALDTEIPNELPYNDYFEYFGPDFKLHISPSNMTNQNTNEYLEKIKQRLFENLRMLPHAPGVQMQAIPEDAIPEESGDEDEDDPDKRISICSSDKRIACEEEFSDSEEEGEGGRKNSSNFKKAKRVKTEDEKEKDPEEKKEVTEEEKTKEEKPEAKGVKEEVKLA

Row | SMILES | inhibition [1] | IC50 (Histone deacetylase 1) [µM] | inhibition [4] | IC50 (MDA-MB-231) [µM] | IC50 [2] [µM] | IC50 (HCT-116 [3]) [µM] | further results
1 | CN1c2ccc(NCc3ccc(-c4noc(CCCC(=O)NO)n4)cc3)cc2C(=O)N2CCc3c([nH]c4ccc(O)cc34)C21 (centres undefined) | Active | 0.321 | Active | 16 | 6.7 | 3.5 | 
2 | O=C(CCCCCCC(=O)Nc1ccccc1)NO [VORINOSTAT] |  |  |  |  |  |  | Activity (HCT-116 [5]): 1.76%; Activity (HCT-116 [6]): 15.64%; Activity (HCT-116 [7]): 6.34%; Activity (HCT-116 [8]): 19.2%; Activity (HCT-116 [9]): 11.37%; Activity (HCT-116 [10]): 35.44%
3 | CN1c2ccc(N)cc2C(=O)N2CCc3c([nH]c4ccc(O)cc34)C21 (centres undefined) | Active |  | Active | 0.49 | 0.47 | 0.43 | Activity (HCT-116 [11]): 11.09%; Activity (HCT-116 [12]): 16.39%
4 | COc1cc([C@@H]2c3cc4c(cc3[C@@H](O[C@@H]3O[C@@H]5CO[C@@H](C)O[C@H]5[C@H](O)[C@H]3O)[C@H]3COC(=O)[C@H]23)OCO4)cc(OC)c1O |  |  | Active |  |  |  | 
5 | COc1ccc2[nH]c3c(c2c1)CCN1C(=O)c2cc(NC(=O)CCCCCC(=O)NO)ccc2N(C)C31 (centres undefined) | inactive | > 10 | Active | 58 | 68 | 35 | 
6 | CN1c2ccc(NCc3ccc(-c4nnc(CCCC(=O)NO)o4)cc3)cc2C(=O)N2CCc3c([nH]c4ccc(O)cc34)C21 (centres undefined) | Active | > 10 | Active | > 168 | > 168 | 11 | 
7 | COc1ccc2[nH]c3c(c2c1)CCN1C(=O)c2cc(NC(=O)CCCCC(=O)NO)ccc2N(C)C31 (centres undefined) | inactive | 0.275 | Active | 36 | 62 | 22 | 

More lines, in order of falling IC50 (Histone deacetylase 1), values ahead:

Row | inhibition [1] | IC50 (Histone deacetylase 1) [µM] | inhibition [4] | SMILES | IC50 (MDA-MB-231) [µM] | IC50 [2] [µM] | IC50 (HCT-116 [3]) [µM] | further results
8 | Active | 0.19 | Active | CN1c2ccc(NCc3ccc(-c4noc(CCCCC(=O)NO)n4)cc3)cc2C(=O)N2CCc3c([nH]c4ccc(O)cc34)C21 (centres undefined) | 5.9 | 8.2 | 3.7 | 
9 | Active | 0.093 | Active | CN1c2ccc(NCc3ccc(-c4nnc(CCCCC(=O)NO)o4)cc3)cc2C(=O)N2CCc3c([nH]c4ccc(O)cc34)C21 (centres undefined) | 30 | 26 | 4.9 | 
10 | Active | 0.089 | Active | CN1c2ccc(NCc3ccc(-c4nnc(CCCCCCC(=O)NO)o4)cc3)cc2C(=O)N2CCc3c([nH]c4ccc(O)cc34)C21 (centres undefined) | 5.7 | 6.1 | 9.7 | 
11 | Active | 0.03 | Active | CN1c2ccc(NCc3ccc(NC(=O)CCCCCCC(=O)NO)cc3)cc2C(=O)N2CCc3c([nH]c4ccc(O)cc34)C21 (centres undefined) | 14 | 13 | 2.1 | 
12 | Active | 0.024 | Active | CN1c2ccc(NCc3ccc(-c4noc(CCCCCCC(=O)NO)n4)cc3)cc2C(=O)N2CCc3c([nH]c4ccc(O)cc34)C21 (centres undefined) | 2.3 | 1.3 | 0.41 | Activity (HCT-116 [5]): 2.68%; Activity (HCT-116 [6]): 7.96%; IC50 (Histone deacetylase 2): 0.275 µM; IC50 [13]: 0.013 µM; Activity (HCT-116 [7]): 16.73%; Activity (HCT-116 [8]): 22.59%; Activity (HCT-116 [9]): 29.76%; IC50 (Histone deacetylase 8): 2.5 µM; inhibition [14]: Active; Activity (HCT-116 [10]): 42.14%; IC50 [15]: 0.071 µM
